Experimental data: ChEMBL document CHEMBL3585281, “Antibacterial Labdane Diterpenoids from Vitex vestita” (2015)

How the values were obtained:
Format in all cases: functional
Bacillus cereus [1] = assay: Antibacterial activity against Bacillus cereus N258 after 18 hrs by agar dilution method; settings: N258, 18 h
Outline: (§1)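 Agar-dilution MIC against Gram-positive strains. Compounds in DMSO, geometric dilutions giving final 100−0.75 mg/L in Mueller Hinton agar. Strains grown 18 h at 37 °C in trypticase soy broth, diluted in sterile water, spotted by Steers inoculator (about 1000 UFC/spot). Plates incubated 18 h at 37 °C; DMSO blank; ofloxacin positive control. MIC = lowest concentration with no visible growth.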

[2] = test system: Staphylococcus intermedius; assay: Antibacterial activity against Staphylococcus intermedius N987 after 18 hrs by agar dilution method; settings: N987, 18 h; outline: as §1
Enterococcus faecalis [3] = assay: Antibacterial activity against Enterococcus faecalis N520 after 18 hrs by agar dilution method; settings: N520, 18 h; outline: as §1
Enterococcus faecalis [4] = assay: Antibacterial activity against Enterococcus faecalis CIP 103214 after 18 hrs by agar dilution method; settings: CIP 103214, 18 h; outline: as §1
Enterococcus faecalis [5] = assay: Antibacterial activity against Enterococcus faecalis N491 after 18 hrs by agar dilution method; settings: N491, 18 h; outline: as §1
Enterococcus gallinarum [6] = assay: Antibacterial activity against Enterococcus gallinarum N492 after 18 hrs by agar dilution method; settings: N492, 18 h; outline: as §1
Bacillus cereus [7] = assay: Antibacterial activity against Bacillus cereus N349 after 18 hrs by agar dilution method; settings: N349, 18 h; outline: as §1
[8] = test system: Staphylococcus haemolyticus; assay: Antibacterial activity against Staphylococcus haemolyticus CIP 8156 after 18 hrs by agar dilution method; settings: CIP 8156, 18 h; outline: as §1
Staphylococcus aureus [9] = assay: Antibacterial activity against Staphylococcus aureus ATCC 25923 after 18 hrs by agar dilution method; settings: ATCC 25923, 18 h; outline: as §1
MRC5 [10] = assay: Cytotoxicity against human MRC5 cells assessed as growth inhibition at 10^-6 M after 72 hrs by MTS assay relative to control; settings: MRC5, 72 h, read-out: GI
Outline: (§2)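 Cells from ATCC; HCT-116 grown in RPMI 1640 and MRC5 in DMEM, each with 10% FCS and 1% glutamine, 37 °C, 5% CO2. Seeded at 2.5 × 10^3 cells/well, cultured 24 h, then exposed to compounds at 1 and 10 μM final for 72 h. MTS read-out, absorbance 490 nm; percent index from treated/control OD490 × 100, three experiments.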

[11] = test system: Enterococcus casseliflavus; assay: Antibacterial activity against Enterococcus casseliflavus N487 after 18 hrs by agar dilution method; settings: N487, 18 h; outline: as §1
Enterococcus gallinarum [12] = assay: Antibacterial activity against Enterococcus gallinarum N489 after 18 hrs by agar dilution method; settings: N489, 18 h; outline: as §1
Enterococcus avium = assay: Antibacterial activity against Enterococcus avium CIP 104053 after 18 hrs by agar dilution method; settings: CIP 104053, 18 h; outline: as §1
Bacillus cereus [13] = assay: Antibacterial activity against Bacillus cereus N190 after 18 hrs by agar dilution method; settings: N190, 18 h; outline: as §1
Listeria innocua = assay: Antibacterial activity against Listeria innocua E044 after 18 hrs by agar dilution method; settings: E044, 18 h; outline: as §1
Bacillus spizizenii = assay: Antibacterial activity against Bacillus subtilis ATCC 6633 after 18 hrs by agar dilution method; settings: ATCC 6633, 18 h; outline: as §1
Mammaliicoccus sciuri = assay: Antibacterial activity against Staphylococcus sciuri N993 after 18 hrs by agar dilution method; settings: N993, 18 h; outline: as §1
Listeria monocytogenes [14] = assay: Antibacterial activity against Listeria monocytogenes N836 after 18 hrs by agar dilution method; settings: N836, 18 h; outline: as §1
[15] = test system: Enterococcus casseliflavus; assay: Antibacterial activity against Enterococcus casseliflavus CIP 103018 after 18 hrs by agar dilution method; settings: CIP 103018, 18 h; outline: as §1
Staphylococcus aureus [16] = assay: Antibacterial activity against Staphylococcus aureus CIP 53154 after 18 hrs by agar dilution method; settings: CIP 53154, 18 h; outline: as §1
Bacillus cereus [17] = assay: Antibacterial activity against Bacillus cereus CIP 6624 after 18 hrs by agar dilution method; settings: CIP 6624, 18 h; outline: as §1
Staphylococcus aureus [18] = assay: Antibacterial activity against Staphylococcus aureus CRBIP 2121 after 18 hrs by agar dilution method; settings: CRBIP 2121, 18 h; outline: as §1
MRC5 [19] = assay: Cytotoxicity against human MRC5 cells assessed as growth inhibition at 10^-5 M after 72 hrs by MTS assay relative to control; settings: MRC5, 72 h, read-out: GI; outline: as §2
[20] = test system: Staphylococcus saprophyticus; assay: Antibacterial activity against Staphylococcus saprophyticus CIP 76125 after 18 hrs by agar dilution method; settings: CIP 76125, 18 h; outline: as §1
Enterococcus faecium [21] = assay: Antibacterial activity against Enterococcus faecium CIP 107387 after 18 hrs by agar dilution method; settings: CIP 107387, 18 h; outline: as §1
Enterococcus faecium [22] = assay: Antibacterial activity against Enterococcus faecium N507 after 18 hrs by agar dilution method; settings: N507, 18 h; outline: as §1
Staphylococcus aureus [23] = assay: Antibacterial activity against Staphylococcus aureus CIP 7625 after 18 hrs by agar dilution method; settings: CIP 7625, 18 h; outline: as §1
Staphylococcus aureus [24] = assay: Antibacterial activity against Staphylococcus aureus CIP 5710 after 18 hrs by agar dilution method; settings: CIP 5710, 18 h; outline: as §1
Listeria monocytogenes [25] = assay: Antibacterial activity against Listeria monocytogenes N783 after 18 hrs by agar dilution method; settings: N783, 18 h; outline: as §1
Listeria monocytogenes [26] = assay: Antibacterial activity against Listeria monocytogenes CIP 103575 after 18 hrs by agar dilution method; settings: CIP 103575, 18 h; outline: as §1
HCT-116 [27] = assay: Cytotoxicity against human HCT116 cells assessed as growth inhibition at 10^-6 M after 72 hrs by MTS assay relative to control; settings: HCT-116, 72 h, read-out: GI; outline: as §2
Enterococcus faecalis [28] = assay: Antibacterial activity against Enterococcus faecalis CIP 104676 after 18 hrs by agar dilution method; settings: CIP 104676, 18 h; outline: as §1
Staphylococcus aureus [29] = assay: Antibacterial activity against Staphylococcus aureus ATCC 9144 oxford after 18 hrs by agar dilution method; outline: as §1
[30] = test system: Staphylococcus saprophyticus; assay: Antibacterial activity against Staphylococcus saprophyticus E260 after 18 hrs by agar dilution method; settings: E260, 18 h; outline: as §1
[31] = test system: Staphylococcus lugdunensis; assay: Antibacterial activity against Staphylococcus lugdunensis ATCC 43809 after 18 hrs by agar dilution method; settings: ATCC 43809, 18 h; outline: as §1
[32] = test system: Staphylococcus epidermidis; assay: Antibacterial activity against Staphylococcus epidermidis CIP 53124 after 18 hrs by agar dilution method; settings: CIP 53124, 18 h; outline: as §1
HCT-116 [33] = assay: Cytotoxicity against human HCT116 cells assessed as growth inhibition at 10^-5 M after 72 hrs by MTS assay relative to control; settings: HCT-116, 72 h, read-out: GI; outline: as §2
Staphylococcus aureus [34] = assay: Antibacterial activity against Staphylococcus aureus CIP 53156 after 18 hrs by agar dilution method; settings: CIP 53156, 18 h; outline: as §1
Enterococcus faecium [35] = assay: Antibacterial activity against Enterococcus faecium N733 after 18 hrs by agar dilution method; settings: N733, 18 h; outline: as §1
Staphylococcus aureus [36] = assay: Antibacterial activity against Staphylococcus aureus CIP 483 after 18 hrs by agar dilution method; settings: CIP 483, 18 h; outline: as §1
Enterococcus faecalis [37] = assay: Antibacterial activity against Enterococcus faecalis N518 after 18 hrs by agar dilution method; settings: N518, 18 h; outline: as §1
Streptococcus agalactiae = assay: Antibacterial activity against Streptococcus agalactiae CIP 103227 after 18 hrs by agar dilution method; settings: ATCC 13813, 18 h; outline: as §1
Corynebacterium striatum = assay: Antibacterial activity against Corynebacterium striatum N840 after 18 hrs by agar dilution method; settings: N840, 18 h; outline: as §1
Enterococcus gallinarum [38] = assay: Antibacterial activity against Enterococcus gallinarum CIP 105985 after 18 hrs by agar dilution method; settings: CIP 105985, 18 h; outline: as §1
Enterococcus durans = assay: Antibacterial activity against Enterococcus durans CIP 104999 after 18 hrs by agar dilution method; settings: CIP 104999, 18 h; outline: as §1
Enterococcus faecium [39] = assay: Antibacterial activity against Enterococcus faecium CIP 103014 after 18 hrs by agar dilution method; settings: CIP 103014, 18 h; outline: as §1
Enterococcus hirae = assay: Antibacterial activity against Enterococcus hirae CIP 5855 after 18 hrs by agar dilution method; settings: CIP 5855, 18 h; outline: as §1
Enterococcus faecium [40] = assay: Antibacterial activity against Enterococcus faecium N823 after 18 hrs by agar dilution method; settings: N823, 18 h; outline: as §1
Enterococcus faecium [41] = assay: Antibacterial activity against Enterococcus faecium N490 after 18 hrs by agar dilution method; settings: N490, 18 h; outline: as §1
Listeria monocytogenes [42] = assay: Antibacterial activity against Listeria monocytogenes N851 after 18 hrs by agar dilution method; settings: N851, 18 h; outline: as §1

C=C1CC[C@H]2C(C)(C)CCC[C@]2(C)[C@H]1C[C@H](O)C1=CCOC1=O
71%: inhibition of growth at 10 µM (MRC5 [19])
79 µM: MIC [31]
> 79 µM: MIC (Enterococcus faecalis [3]) | MIC (Enterococcus faecalis [4]) | MIC (Enterococcus faecalis [5]) | MIC (Enterococcus gallinarum [6]) | MIC [8] | MIC (Staphylococcus aureus [9]) | MIC [11] | MIC (Enterococcus avium) | MIC (Mammaliicoccus sciuri) | MIC [15] | MIC [20] | MIC (Enterococcus faecium [21]) | MIC (Enterococcus faecium [22]) | MIC (Staphylococcus aureus [23]) | MIC (Staphylococcus aureus [24]) | MIC (Listeria monocytogenes [26]) | MIC (Enterococcus faecalis [28]) | MIC [30] | MIC (Enterococcus faecium [35]) | MIC (Staphylococcus aureus [36]) | MIC (Enterococcus faecalis [37]) | MIC (Enterococcus gallinarum [38]) | MIC (Enterococcus faecium [39]) | MIC (Enterococcus hirae) | MIC (Enterococcus faecium [40])
50 µM: MIC [2] | MIC (Enterococcus gallinarum [12]) | MIC (Listeria innocua) | MIC (Listeria monocytogenes [14]) | MIC (Staphylococcus aureus [16]) | MIC (Bacillus cereus [17]) | MIC (Staphylococcus aureus [18]) | MIC (Listeria monocytogenes [25]) | MIC (Staphylococcus aureus [29]) | MIC [32] | MIC (Staphylococcus aureus [34]) | MIC (Streptococcus agalactiae) | MIC (Corynebacterium striatum) | MIC (Enterococcus durans) | MIC (Enterococcus faecium [41]) | MIC (Listeria monocytogenes [42])
0%: inhibition of growth at 1 µM (MRC5 [10]) | inhibition of growth at 1 µM (HCT-116 [27])
25 µM: MIC (Bacillus cereus [1]) | MIC (Bacillus cereus [7]) | MIC (Bacillus cereus [13]) | MIC (Bacillus spizizenii)
69%: inhibition of growth at 10 µM (HCT-116 [33])

C=C1CC[C@H]2C(C)(C)CCC[C@]2(C)[C@H]1C[C@H](O)C1=CC(=O)OC1O (stereo not given in full)
12 µM: MIC (Bacillus spizizenii)
67%: inhibition of growth at 10 µM (MRC5 [19])
48 µM: MIC (Staphylococcus aureus [9]) | MIC (Staphylococcus aureus [16]) | MIC (Staphylococcus aureus [18]) | MIC [20] | MIC (Staphylococcus aureus [23]) | MIC (Staphylococcus aureus [24]) | MIC (Staphylococcus aureus [29]) | MIC [30] | MIC [31] | MIC [32] | MIC (Staphylococcus aureus [34]) | MIC (Staphylococcus aureus [36]) | MIC (Enterococcus durans)
90%: inhibition of growth at 10 µM (HCT-116 [33])
96 µM: MIC (Enterococcus faecalis [3]) | MIC (Enterococcus faecalis [5]) | MIC (Enterococcus gallinarum [6]) | MIC (Enterococcus gallinarum [12]) | MIC (Enterococcus avium) | MIC (Mammaliicoccus sciuri) | MIC (Listeria monocytogenes [14]) | MIC (Listeria monocytogenes [25]) | MIC (Listeria monocytogenes [26]) | MIC (Enterococcus faecalis [28]) | MIC (Corynebacterium striatum) | MIC (Listeria monocytogenes [42])
24 µM: MIC (Bacillus cereus [1]) | MIC [2] | MIC (Bacillus cereus [7]) | MIC [8] | MIC (Bacillus cereus [13]) | MIC (Bacillus cereus [17]) | MIC (Streptococcus agalactiae)
19%: inhibition of growth at 1 µM (MRC5 [10])
> 96 µM: MIC (Enterococcus faecalis [4]) | MIC [11] | MIC (Listeria innocua) | MIC [15] | MIC (Enterococcus faecium [21]) | MIC (Enterococcus faecium [22]) | MIC (Enterococcus faecium [35]) | MIC (Enterococcus faecalis [37]) | MIC (Enterococcus gallinarum [38]) | MIC (Enterococcus faecium [39]) | MIC (Enterococcus hirae) | MIC (Enterococcus faecium [40]) | MIC (Enterococcus faecium [41])
1%: inhibition of growth at 1 µM (HCT-116 [27])
